Assay results gathered from unrelated publications.
Lines come from different studies, so protocols differ.
Target: Mitogen-activated protein kinase kinase kinase 2 (MAP3K2, Homo sapiens, UniProt Q9Y2U5)
Residues used in one study (Q9Y2U5 1-619): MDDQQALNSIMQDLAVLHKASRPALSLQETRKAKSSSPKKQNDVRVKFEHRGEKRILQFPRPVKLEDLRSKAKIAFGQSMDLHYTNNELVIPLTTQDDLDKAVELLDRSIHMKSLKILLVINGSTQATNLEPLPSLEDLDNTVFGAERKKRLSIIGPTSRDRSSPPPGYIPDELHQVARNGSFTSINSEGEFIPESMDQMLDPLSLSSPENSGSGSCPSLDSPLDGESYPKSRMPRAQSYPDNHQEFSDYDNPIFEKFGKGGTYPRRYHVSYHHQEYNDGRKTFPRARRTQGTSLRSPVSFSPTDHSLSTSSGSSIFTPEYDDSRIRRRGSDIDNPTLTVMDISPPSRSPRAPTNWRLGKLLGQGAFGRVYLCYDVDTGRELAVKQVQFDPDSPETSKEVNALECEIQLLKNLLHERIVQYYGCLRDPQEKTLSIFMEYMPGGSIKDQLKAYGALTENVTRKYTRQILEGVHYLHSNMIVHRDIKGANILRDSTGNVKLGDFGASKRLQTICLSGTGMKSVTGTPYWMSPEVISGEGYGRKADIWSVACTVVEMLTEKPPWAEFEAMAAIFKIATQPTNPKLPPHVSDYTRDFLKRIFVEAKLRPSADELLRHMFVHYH

Structure (SMILES) | read-out | mode | method | concentration | endpoint | result
C#Cc1cc(-c2cc(Nc3nc(N[C@@H](C)c4ccc(F)cn4)ncc3Cl)n[nH]2)ccc1C=O | enzyme activity | inhibitor |  | 0.2 µM | inhibition | 55.2%
C1=C/COCc2cc(ccc2OCCN2CCCC2)Nc2nccc(n2)-c2cccc(c2)COC/1 | binding |  |  | 0.1 µM | remaining binding | 38%
CO[C@@H]1[C@H](N(C)C(=O)c2ccccc2)C[C@H]2O[C@]1(C)n1c3ccccc3c3c4c(c5c6ccccc6n2c5c31)C(=O)NC4 | enzyme activity | inhibitor |  | 1 µM | inhibition | 94%
CC(C)S(=O)(=O)c1ccc2nccc(Nc3ccc4sc(C5CCCC5)nc4c3)c2c1 | enzyme activity | inhibitor |  | 1 µM | activity vs control | 103%
C=CC(=O)N1CCC([C@@H]2CCNc3c(C(N)=O)c(-c4ccc(Oc5ccccc5)cc4)nn32)CC1 | enzyme activity | inhibitor |  | 1 µM | inhibition | 39%
CCCCC(=O)Nc1ccc(-c2ccc3ncn(CCC)c(=O)c3c2)cn1 | binding |  | competition with immobilised ligand | 0.5 µM | remaining binding | 100%
CN1CCN(C(=O)c2ccc(NC(=O)Nc3ccc(N(C)c4ccnc(Nc5ccc(CS(C)(=O)=O)cc5)n4)cc3)cc2)CC1 | binding |  | competition with immobilised ligand | 1 µM | remaining binding | 38%
Cc1cc(O)c(-c2ccc([C@@H](C)CN(C)C)cc2)c2c1[nH]c(=O)c1sccc12 | enzyme activity | inhibitor |  | 0.1 µM | inhibition | -1.76%
COc1ccc2[nH]c3c4[nH]c5ccc(OC)cc5c4c4c(c3c2c1)C(=O)NC4=O | binding |  | competition with immobilised ligand | 1 µM | remaining binding | 85%
COc1ccc2oc(-c3ccc4nc(N)oc4c3)c/c(=N\c3ccccc3NC(=O)CCN)c2c1 | binding |  |  | 1 µM | remaining binding | 101%
